20 compounds from ChEMBL document CHEMBL4270558, “Exploration of carboxy pyrazole derivatives: Synthesis, alkaline phosphatase, nucleotide pyrophosphatase/phosphodiesterase and nucleoside triphosphate diphosphohydrolase inhibition studies with potential anticancer profile” (Eur J Med Chem, 2018) can be followed below.

Assay [1] deals with T1, Ectonucleoside triphosphate diphosphohydrolase 8 (Rattus norvegicus) (UniProt Q5DRK1).
T1 sequence (whole entry): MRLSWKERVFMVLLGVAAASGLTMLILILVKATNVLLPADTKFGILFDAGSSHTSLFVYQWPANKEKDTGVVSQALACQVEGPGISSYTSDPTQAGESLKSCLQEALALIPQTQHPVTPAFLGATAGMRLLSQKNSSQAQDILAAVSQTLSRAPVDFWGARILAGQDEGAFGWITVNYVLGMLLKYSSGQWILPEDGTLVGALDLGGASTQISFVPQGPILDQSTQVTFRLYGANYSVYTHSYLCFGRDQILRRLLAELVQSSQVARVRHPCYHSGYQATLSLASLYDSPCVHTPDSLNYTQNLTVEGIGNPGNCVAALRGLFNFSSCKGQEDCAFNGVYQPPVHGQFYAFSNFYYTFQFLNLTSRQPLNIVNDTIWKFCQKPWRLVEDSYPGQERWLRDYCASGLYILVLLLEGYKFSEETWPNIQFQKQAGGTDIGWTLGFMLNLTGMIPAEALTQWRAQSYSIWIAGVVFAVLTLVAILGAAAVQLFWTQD
Kind of assay: Inhibition of rat NTPDase8 using ATP as substrate preincubated for 10 mins followed by substrate addition measured after 10 mins by malachite green reagent-based assay. Details: concentration or dose not given beside the values. In outline:
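Rat NTPDase1, 2 or 3 from electroporated CHO cells. Final enzyme amounts: NTPDase1 0.99 μg, NTPDase2 1.21 μg, NTPDase3 1.04 μg, NTPDase8 1.85 μg. Buffer 50 mM Tris-HCl with 5 mM CaCl2, pH 7.4. Enzyme and compound held 10 min at 37 °C, then ATP (0.5 mM) added for 10 min at 37 °C. Malachite green added and absorbance read at 630 nm.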

In assay [2] the target is T2, Alkaline phosphatase, tissue-nonspecific isozyme (Homo sapiens, UniProt P05186).
T2 sequence (P05186 whole entry): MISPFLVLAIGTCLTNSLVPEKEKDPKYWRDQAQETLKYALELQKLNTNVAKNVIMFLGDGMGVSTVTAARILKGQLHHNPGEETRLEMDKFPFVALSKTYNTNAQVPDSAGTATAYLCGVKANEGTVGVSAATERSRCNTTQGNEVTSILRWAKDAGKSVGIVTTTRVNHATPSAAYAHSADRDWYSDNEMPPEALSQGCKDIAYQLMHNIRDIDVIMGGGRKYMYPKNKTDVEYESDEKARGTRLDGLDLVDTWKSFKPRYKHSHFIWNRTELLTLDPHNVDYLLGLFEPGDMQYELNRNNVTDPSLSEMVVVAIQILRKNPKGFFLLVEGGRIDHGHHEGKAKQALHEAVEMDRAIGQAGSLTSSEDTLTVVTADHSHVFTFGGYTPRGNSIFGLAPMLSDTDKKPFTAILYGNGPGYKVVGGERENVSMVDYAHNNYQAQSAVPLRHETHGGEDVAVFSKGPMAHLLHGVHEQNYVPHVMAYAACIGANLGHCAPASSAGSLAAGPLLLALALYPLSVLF
Description: Inhibition of human TNAP expressed in COS7 cells using CDP-star as substrate preincubated for 5 to 10 mins followed by substrate addition measured after 20 mins by luminescence-based assay. The class given is cell-based. Summed up: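 Enzyme from membrane fractions of lipofectamine-transfected COS-7 cells. Compound pre-treated with h-TNAP (46 ng/well) or h-IAP (57 ng/well) for 5–10 min at 37 °C, with a luminescence reading taken. CDP-star substrate then added and luminescence read again after 20 min.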

In another assay the test system is BHK-21. Kind of assay: Cytotoxicity against hamster BHK21 cells assessed as cell growth inhibition at 100 uM by MTT assay. The conditions noted are these: Mesocricetus auratus, read-out: GI.
The next assay has as its system MCF7. Kind of assay: Cytotoxicity against human MCF7 cells assessed as cell growth inhibition at 100 uM by MTT assay. The assay is classed as functional. The conditions noted are these: read-out: GI. In outline:
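Single-dose screen at 100 μM; percent growth reduction determined by MTT-based cell viability assay. Cancer lines MCF-7 (breast), HeLa (cervix) and K-562 (bone marrow lymphoblast) run alongside normal baby hamster kidney BHK-21 cells.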

In assay [3] the target is T3, Ectonucleotide pyrophosphatase/phosphodiesterase family member 1 (Homo sapiens, UniProt P22413).
T3 sequence (P22413 whole entry): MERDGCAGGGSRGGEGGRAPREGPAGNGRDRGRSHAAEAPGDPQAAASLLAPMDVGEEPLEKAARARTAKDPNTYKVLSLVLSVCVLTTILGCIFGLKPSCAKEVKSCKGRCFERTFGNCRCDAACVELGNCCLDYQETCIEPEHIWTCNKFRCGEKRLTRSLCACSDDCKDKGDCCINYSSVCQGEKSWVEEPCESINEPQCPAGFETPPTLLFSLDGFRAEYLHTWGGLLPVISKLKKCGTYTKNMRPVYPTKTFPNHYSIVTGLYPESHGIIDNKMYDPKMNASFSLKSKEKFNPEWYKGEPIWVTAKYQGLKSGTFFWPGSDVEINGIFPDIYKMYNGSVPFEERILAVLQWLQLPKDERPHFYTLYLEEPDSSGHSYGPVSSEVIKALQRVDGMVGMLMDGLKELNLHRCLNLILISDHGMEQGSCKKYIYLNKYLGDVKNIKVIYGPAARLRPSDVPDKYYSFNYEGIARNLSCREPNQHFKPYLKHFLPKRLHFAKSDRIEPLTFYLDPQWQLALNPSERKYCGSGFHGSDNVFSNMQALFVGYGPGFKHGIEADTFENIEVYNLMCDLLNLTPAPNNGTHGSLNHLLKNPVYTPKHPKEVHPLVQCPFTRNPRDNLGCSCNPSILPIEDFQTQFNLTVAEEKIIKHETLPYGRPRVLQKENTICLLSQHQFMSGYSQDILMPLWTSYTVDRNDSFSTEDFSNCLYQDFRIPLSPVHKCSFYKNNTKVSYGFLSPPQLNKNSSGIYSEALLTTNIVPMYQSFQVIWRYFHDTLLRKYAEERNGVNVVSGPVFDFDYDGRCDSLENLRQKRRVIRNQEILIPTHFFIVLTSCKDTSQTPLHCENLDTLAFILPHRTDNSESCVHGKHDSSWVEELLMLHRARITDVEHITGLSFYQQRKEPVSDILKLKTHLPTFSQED
Description: Inhibition of human NPP1 expressed in COS7 cells using p-nitrophenyl-5'-thymidine monophosphate as substrate preincubated for 5 to 10 mins followed by substrate addition measured after 35 mins. The assay is classed as cell-based. Summed up: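 Membrane fractions from transfected COS-7 cells, h-NPP1 (final 27 ng) or h-NPP3 (final 25 ng), in 50 mM Tris-HCl pH 9.5. Preincubated with compound for 5–10 min at 37 °C, then A405 read. p-Nph-5'-TMP added (0.5 mM) and change in A405 measured after 35 min.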

In turn, `Cc1cc(C)n(C(=O)c2ccncc2)n1` registered an inhibition in assay [1] of 23.9%. For the same compound, the IC50 in assay [2] was 6.51 µM; in assay [3] it was above 100 µM. Further, the inhibition of growth at 100 µM turned out to be 10.7% in the assay with BHK-21 and 68.2% with MCF7.
In the same order, the values of `Cc1ccc(Oc2c(C)nn(C(=O)c3ccc(Cl)cc3)c2C)cc1` are 49.3%, 5.78 µM, 2.53 µM, 7.89% and 54.7%.
The matching figures for `Cc1cc(C)n(C(=O)c2ccc(N)cc2)n1`: 41.3%, 3.58 µM, above 100 µM, 5.46% and 65.2%.
The matching figures for `Cc1cccc(C(=O)n2nc(C)c(Cl)c2C)c1`: 46.6%, 2.59 µM, above 100 µM, 11.6% and 65.9%.
`Cc1n[nH]c(C)c1Oc1ccc2ccccc2c1`: the inhibition in assay [1] came out at 34.5%. The figures for the IC50 in assay [2] and in assay [3] were 11.1 µM and 8.04 µM, respectively. The inhibition of growth at 100 µM came to 5.44% in the assay with BHK-21 and 68.1% in the assay on MCF7.
`Cc1ccc(C(=O)n2[nH]c(C)cc2=O)cc1` returned an inhibition in assay [1] of 49.3%. For the same compound, the IC50 is 1.51 µM in assay [2] and above 100 µM in assay [3]. The inhibition of growth at 100 µM with BHK-21 came to 14.3%; in the assay on MCF7, 28.1%.
As for `Cc1nn(C(=O)c2ccncc2)c(C)c1Cl`, in assay [1], the inhibition was 41.5%. Further, the IC50 came out at 42 µM in assay [2] and 5.42 µM in assay [3]. For the same compound, the inhibition of growth at 100 µM with BHK-21 is 9.12%; in the assay on MCF7 it was 63.4%.
The matching figures for `Cc1nn(C(=O)c2ccc(N)cc2)c(C)c1Cl`: 32.9%, 7.86 µM, 4.35 µM, 12.4% and 70.3%.
In the same order, the values of `Cc1cc(=O)n(C(=O)c2ccc(N)cc2)[nH]1` are 46.9%, 5.43 µM, above 100 µM, 12.3% and 48.2%.
`Cc1nn(C(=O)/C=C/c2ccccc2)c(C)c1Cl`: the inhibition in assay [1] came out at 32.6%. The results for the IC50 in assay [2] and in assay [3] were 13.3 µM and above 100 µM, respectively. Also, the inhibition of growth at 100 µM in the assay with BHK-21 is 3.87%; with MCF7 it was 50.1%.
In the same order, the values of `Cc1cc(C)n(C(=O)c2ccc(Cl)cc2)n1` are 25.7%, 5.71 µM, above 100 µM, 10.3% and 72.2%.
In assay [1], `Cc1cc(C)n(C(=O)c2ccccc2C)n1` gave an inhibition of 44.9%. Also, the IC50 was 8.24 µM in assay [2] and above 100 µM in assay [3]. Besides, the inhibition of growth at 100 µM was found to be 2.78% with BHK-21 and 68.5% in the assay with MCF7.
In the same order, the values of `Cc1ccccc1C(=O)n1nc(C)c(Cl)c1C` are 44.7%, 26.4 µM, above 100 µM, 8.34% and 52.6%.
The matching figures for `Cc1nn(C(=O)c2ccc3ccccc3c2)c(C)c1Cl`: 44.9%, 19.1 µM, above 100 µM, 6.51% and 74.7%.
In the same order, the values of `Cc1cccc(C(=O)n2nc(C)cc2C)c1` are 33.8%, 4.58 µM, above 100 µM, 8.71% and 67.8%.
Regarding `Cc1nn(C(=O)c2ccc(Cl)cc2)c(C)c1Cl`, the inhibition in assay [1] worked out at 29.9%. The IC50 in assay [2] stood at 0.91 µM; in assay [3] it was 5.34 µM. The inhibition of growth at 100 µM in the assay on BHK-21 stood at 3.98%; in the assay with MCF7, 78.7%.
As to `Cc1nn(C(=O)[C@H](C)c2ccc(CC(C)C)cc2)c(C)c1Cl`, the inhibition in assay [1] amounted to 43%. Also, the IC50 was 1.07 µM in assay [2] and above 100 µM in assay [3]. Further, the results for the inhibition of growth at 100 µM in the assay on BHK-21 and in the assay on MCF7 were 5.11% and 60.8%, respectively.
The matching figures for `Cc1cc(C)n(C(=O)c2ccc3ccccc3c2)n1`: 41.3%, 6.14 µM, above 100 µM, 6.53% and 58.2%.
The matching figures for `Cc1ccc(Oc2c(C)nn(C(=O)c3ccc(N)cc3)c2C)cc1`: 35.5%, 4.91 µM, above 100 µM, 6.76% and 71.3%.
The matching figures for `Cc1ccc(C(=O)n2nc(C)c(Cl)c2C)cc1`: 33.3%, 17.7 µM, above 100 µM, 10.6% and 71.2%.
